Test results: ChEMBL document CHEMBL3875171, “[1,2]Oxazolo[5,4-e]isoindoles as promising tubulin polymerization inhibitors” (Eur J Med Chem, 2016)
The source made the active and inactive calls. The calls are words filed in the database; no cut-off is given here.

Tests used:
[1] = Cytotoxicity against human JR8 cells assessed as growth inhibition after 72 hrs by MTS assay; type: functional, cell-based; conditions: JR8, 72 h
Outline: (§1)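 Log-phase cells seeded at 4500 cells/50 µL and grown 24 h, then exposed 72 h to 0.01-100 µM compound; vehicle controls 0.01% DMSO. MTS read-out at 490 nm, expressed as % of DMSO-treated cells. Eight replicates per condition, at least three independent repeats; IC50 read graphically from dose-response curves.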

[2] = Cytotoxicity against human M14 cells assessed as growth inhibition after 72 hrs by MTS assay; type: functional, cell-based; conditions: M14, 72 h; outline: as §1
[3] = Cytotoxicity against human MCF7 cells assessed as growth inhibition after 72 hrs by MTS assay; type: functional, cell-based; conditions: MCF7, 72 h; outline: as §1
[4] = Cytotoxicity against human MDA-MB-231 cells assessed as growth inhibition after 72 hrs by MTS assay; type: functional, cell-based; conditions: MDA-MB-231, 72 h; outline: as §1
[5] = Cytotoxicity against human PC3 cells assessed as growth inhibition after 72 hrs by MTS assay; type: functional, cell-based; conditions: PC-3, 72 h; outline: as §1
[6] = Cytotoxicity against human DU145 cells assessed as growth inhibition after 72 hrs by MTS assay; type: functional, cell-based; conditions: DU-145, 72 h; outline: as §1
[7] = Cytotoxicity against human STO cells assessed as growth inhibition after 72 hrs by MTS assay; type: functional, cell-based; outline: as §1
[8] = Cytotoxicity against human MP8 cells assessed as growth inhibition after 72 hrs by MTS assay; type: functional, cell-based; conditions: MP8, 72 h; outline: as §1
[9] = Cytotoxicity against human WI38 cells assessed as growth inhibition after 72 hrs by MTS assay; type: toxicity, cell-based, WI-38; outline: as §1
[10] = Cytotoxicity against human MCF10A cells assessed as growth inhibition after 72 hrs by MTS assay; type: toxicity, cell-based, MCF-10A; outline: as §1
[11] = Antitumor activity against human STO cells xenografted in nude mouse assessed as tumor growth inhibition at 5 mg/kg, ip administered once per seven days for 4 weeks starting from day 10 post cell inoculum; type: functional; conditions: read-out: TGI
Outline: (§2)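 Female nude mice, 6-8 weeks old; 10^7 exponentially growing STO cells injected s.c. into right flank; eight mice per group. Compound in 10% DMSO/90% saline, 5 mg/kg i.p. q7dx4 from day 10 after inoculum. Tumor diameters measured weekly by caliper, TV = d2×D/2; TVI% = 100 − (mean TV treated/mean TV control × 100). Toxicity scored as body weight loss and lethality.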

Mus musculus = assay: Toxicity in nude mouse xenografted with human STO cells assessed as body weight loss at 5 mg/kg, ip administered once per seven days for 4 weeks starting from day 10 post cell inoculum; type: organism-based; conditions: in vivo, 672 h; outline: as §2
STO [12] = assay: Inhibition of alpha-tubulin polymerization in human STO cells assessed as increase in ratio of soluble to polymerized tubulin fraction at antiproliferative IC50 after 24 hrs by western blot analysis; type: cell-based
MP8 [13] = assay: Inhibition of alpha-tubulin polymerization in human MP8 cells assessed as increase in ratio of soluble to polymerized tubulin fraction at antiproliferative IC50 after 24 hrs by western blot analysis; type: cell-based
MP8 [14] = assay: Cell cycle arrest in human MP8 cells assessed as reduction G1 phase at antiproliferative IC50 after 48 to 72 hrs by propidium iodide staining based flow cytometry; type: functional
Outline: (§3)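 STO or MP8 cells exposed 48 and 72 h to compound at IC50 or IC80 (72-h MTS values), controls 1% DMSO. Adherent plus floating cells fixed in 70% ethanol, stained 30 min at 4°C with propidium iodide 50 µg/mL, RNase, 0.05% NP-40 in PBS. ≥30000 events per flow cytometry sample; Modfit model for G1/S/G2/M percentages; mean of three independent experiments.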

MP8 [15] = assay: Cell cycle arrest in human MP8 cells assessed as reduction G1 phase at antiproliferative IC80 after 48 to 72 hrs by propidium iodide staining based flow cytometry; type: functional; outline: as §3
STO [16] = assay: Cell cycle arrest in human STO cells assessed as reduction G1 phase at antiproliferative IC50 after 48 to 72 hrs by propidium iodide staining based flow cytometry; type: functional; outline: as §3
STO [17] = assay: Cell cycle arrest in human STO cells assessed as reduction G1 phase at antiproliferative IC80 after 48 to 72 hrs by propidium iodide staining based flow cytometry; type: functional; outline: as §3
[18] = Cell cycle arrest in human STO cells assessed as mitotic cells at antiproliferative IC50 after 72 hrs by fluorescence microscopic analysis relative to control; type: functional
[19] = Cell cycle arrest in human MP8 cells assessed as mitotic cells at antiproliferative IC50 after 72 hrs by fluorescence microscopic analysis relative to control; type: functional
STO [20] = assay: Inhibition of alpha-tubulin polymerization in human STO cells assessed as increase in ratio of soluble to polymerized tubulin fraction at 2 nM after 24 hrs by western blot analysis; type: cell-based
MP8 [21] = assay: Inhibition of alpha-tubulin polymerization in human MP8 cells assessed as increase in ratio of soluble to polymerized tubulin fraction at 13 nM after 24 hrs by western blot analysis; type: cell-based
STO [22] = assay: Cell cycle arrest in human STO cells assessed as accumulation at G2/M phase at antiproliferative IC50 after 48 to 72 hrs by propidium iodide staining based flow cytometry; type: functional; outline: as §3
MP8 [23] = assay: Cell cycle arrest in human MP8 cells assessed as accumulation at G2/M phase at antiproliferative IC50 after 48 to 72 hrs by propidium iodide staining based flow cytometry; type: functional; outline: as §3
[24] = Displacement of [3H]colchicine from tubulin (unknown origin); parameters: species or system Homo sapiens
[25] = Oral bioavailability in mouse; type: ADME, organism-based; conditions: in vivo
[26] = Oral bioavailability in rat; type: ADME, organism-based; conditions: in vivo
[27] = Oral bioavailability in dog; type: ADME, organism-based, Canis lupus familiaris; conditions: in vivo
[28] = Oral bioavailability in monkey; type: ADME, organism-based, Macaca mulatta; conditions: rhesus monkey, in vivo
[29] = Antitumor activity against mouse M5076 cells implanted in mouse assessed as increase in mouse life span at 100 mg/kg/day relative to control; type: functional
[30] = Antitumor activity against mouse M5076 cells implanted in mouse assessed as delay in time to develop 1 g tumor volume at 100 mg/kg/day; type: functional
[31] = Toxicity in mouse implanted with mouse M5076 cells; type: organism-based

| Compound | IC50 [1] [µM] | IC50 [2] [µM] | IC50 [3] [µM] | IC50 [4] [µM] | IC50 [5] [µM] | IC50 [6] [µM] | IC50 [7] [µM] | IC50 [8] [µM] | IC50 at 72 h [9] [µM] | IC50 at 72 h [10] [µM] | further results |
| --- | --- | --- | --- | --- | --- | --- | --- | --- | --- | --- | --- |
| CCOC(=O)c1c2c(c(C)n1Cc1ccc(OC)cc1)-c1oncc1CC2 | > 100 | > 100 | > 100 | > 100 | > 100 | > 100 | > 100 | > 100 | – | – | – |
| COc1ccc(-n2cc3c(c2)-c2oncc2CC3)cc1 | 61.6 | 58.5 | 79.6 | 57.5 | 79.9 | 81.1 | 25.5 | 21.2 | – | – | – |
| c1ccc(-n2cc3c(c2)-c2oncc2CC3)cc1 | 59.6 | 63.4 | 81.2 | 68.4 | 70.5 | 76.4 | 29.5 | 25.3 | – | – | – |
| COc1ccc(Cn2cc3c(c2)-c2oncc2CC3)cc1OC | 0.85 | 0.96 | 1.03 | 0.88 | 0.79 | 0.87 | 0.64 | 0.51 | > 100 | > 100 | – |
| Cc1ccc(Cn2cc3c(c2)-c2oncc2CC3)cc1 | > 100 | > 100 | > 100 | > 100 | > 100 | > 100 | > 100 | > 100 | – | – | – |
| COc1cc(Cn2cc3c(c2)-c2oncc2CC3)cc(OC)c1 | 0.23 | 0.31 | 0.33 | 0.32 | 0.27 | 0.31 | 0.06 | 0.07 | > 100 | > 100 | inhibition in vivo at 5 mg/kg [11]: 51%; Activity (Mus musculus): Non-Toxic; inhibition (STO [12]): Active; inhibition (MP8 [13]): Active; Activity (MP8 [14]): Active; Activity (MP8 [15]): Active; Activity (STO [16]): Active; Activity (STO [17]): Active; Activity [18]: 35 - 70%; Activity [19]: 35 - 70% |
| COc1cc(Cn2cc3c(c2)-c2oncc2CC3)cc(OC)c1OC | 0.63 | 0.89 | 0.92 | 0.75 | 0.87 | 0.99 | 0.62 | 0.73 | > 100 | > 100 | – |
| CCC1=C[C@@H]2CN(C1)Cc1c([nH]c3ccccc13)[C@@](C(=O)OC)(c1cc3c(cc1OC)N(C)[C@H]1[C@@](O)(C(=O)OC)[C@H](OC(C)=O)[C@]4(CC)C=CCN5CC[C@]31[C@@H]54)C2 [VINORELBINE] | – | – | – | – | – | – | – | – | – | – | inhibition (STO [20]): Active; inhibition (MP8 [21]): Active; Activity (STO [22]): Active; Activity (MP8 [23]): Active; Activity [18]: 35 - 70%; Activity [19]: 35 - 70% |
| COc1cccc(Cn2cc3c(c2)-c2oncc2CC3)c1 | 0.96 | 1.02 | 1.17 | 0.85 | 0.96 | 1.37 | 0.46 | 0.51 | > 100 | > 100 | – |
| CCOC(=O)c1c2c(c(C)n1Cc1ccccc1)-c1oncc1CC2 | > 100 | > 100 | > 100 | > 100 | > 100 | > 100 | > 100 | > 100 | – | – | – |
| CC(=O)O[C@H]1C(=O)[C@@]2(C)[C@H]([C@H](OC(=O)c3ccccc3)[C@]3(O)C[C@H](OC(=O)[C@H](O)[C@@H](NC(=O)c4ccccc4)c4ccccc4)C(C)=C1C3(C)C)[C@]1(OC(C)=O)CO[C@@H]1C[C@@H]2O [PACLITAXEL] | – | – | – | – | – | – | – | – | – | – | Activity (STO [22]): Active; Activity (MP8 [23]): Active; Activity [18]: 35 - 70%; Activity [19]: 35 - 70% |
| COc1ccc(OC)c(Cn2cc3c(c2)-c2oncc2CC3)c1 | 19.2 | 16.8 | 15.2 | 19.6 | 23.7 | 19.5 | > 100 | > 100 | > 100 | > 100 | – |
| Cn1cc2c(c1)-c1oncc1CC2 | 58.4 | 65.8 | 86.6 | 55.4 | 77.1 | 69.3 | 28.1 | 26.7 | – | – | – |
| CCOC(=O)c1c2c(c(C)n1C)-c1oncc1CC2 | > 100 | > 100 | > 100 | > 100 | > 100 | > 100 | > 100 | > 100 | – | – | – |
| Cc1c2c(cn1C)CCc1cnoc1-2 | > 100 | > 100 | > 100 | > 100 | > 100 | > 100 | > 100 | > 100 | – | – | – |
| c1ccc(Cn2cc3c(c2)-c2oncc2CC3)cc1 | 5.14 | 6.88 | 11.3 | 19.6 | 13.5 | 15.2 | 0.79 | 0.69 | > 100 | > 100 | – |
| COc1ccccc1Cn1cc2c(c1)-c1oncc1CC2 | 16.2 | 20.5 | 19.4 | 14.4 | 18.6 | 17.5 | 0.79 | 1.52 | > 100 | > 100 | – |
| COc1cccc(Cn2cc3c(c2)-c2oncc2CC3)c1OC | > 100 | > 100 | > 100 | > 100 | > 100 | > 100 | > 100 | > 100 | – | – | – |
| COc1cc([C@H]2CN=C(c3ccc4c(ccn4C)c3)O2)cc(OC)c1OC | – | – | – | – | – | – | – | – | – | – | Ki [24]: 0.65 µM; bioavailability [25]: 6.5 to 18.6%; bioavailability [26]: 6.5 to 18.6%; bioavailability [27]: 6.5 to 18.6%; bioavailability [28]: 6.5 to 18.6%; Activity [29]: 206%; Time [30]: 28 days; MTD [31]: 100 mg/kg/day |
| Cc1c2c(cn1Cc1ccccc1)CCc1cnoc1-2 | > 100 | > 100 | > 100 | > 100 | > 100 | > 100 | > 100 | > 100 | – | – | – |
| COc1ccc(Cn2cc3c(c2)-c2oncc2CC3)cc1 | 9.15 | 12.5 | 7.89 | 15.6 | 18.6 | 15.2 | > 100 | > 100 | > 100 | > 100 | – |
